Assay results: ChEMBL document CHEMBL1146219, “Synthesis and evaluation of novel radioiodinated benzamides for malignant melanoma” (J Med Chem, 2007)
Each block holds one molecule with its values, some of them ahead of it.

Tests used:
[1] = Displacement of [3H]DTG from sigma 2 receptor in guinea pig brain membrane; format: cell membranes, Cavia porcellus
In short: (§1)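 Guinea pig brain membranes, incubated in duplicate for 2 h at 25 °C in Tris-HCl pH 8.0. Benzamide 10⁻¹⁰ to […] against 2 nM [³H]-(+)-pentazocine (σ₁) or 2 nM [³H]DTG plus 100 nM (+)-pentazocine (σ₂). Nonspecific binding defined with 1 µM haloperidol. GF/B filtration, bound activity by β-scintillation counting, giving IC50 then Ki. Full curves run only where 10⁻⁵ M inhibited >90%.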

[2] = molecular target: Sigma non-opioid intracellular receptor 1 (Cavia porcellus, UniProt Q60492); experiment: Displacement of [3H](+)-pentazocine from sigma 1 receptor in guinea pig brain membrane; format: cell membranes; in short: as §1
Sigma non-opioid intracellular receptor 1, sequence (Q60492 whole entry): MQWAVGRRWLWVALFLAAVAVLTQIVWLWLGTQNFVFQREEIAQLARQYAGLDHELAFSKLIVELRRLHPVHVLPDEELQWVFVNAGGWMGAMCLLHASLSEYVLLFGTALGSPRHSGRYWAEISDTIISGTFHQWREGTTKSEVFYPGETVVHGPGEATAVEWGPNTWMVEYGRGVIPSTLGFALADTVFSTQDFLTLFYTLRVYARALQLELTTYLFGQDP

[3] = Lipophilicity, log P at pH 7.5; format: physicochemical; details: buffer
Blood [4] = experiment: Biodistribution in blood of B16F0 tumor bearing C57BL/6J mouse at 0.37-0.74 MBq, iv after 1 hr; format: ADME, organism-based; details: in vivo
In short: (§2)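 Female C57BL/6J mice (15-18 g) were given B16F0 cells subcutaneously in the left flank (0.1 mL of 3 × 10⁶ viable cells/mL in Ca²⁺/Mg²⁺-free PBS) at 6-7 weeks and used after ten days. [¹²³I]benzamide (0.37-0.74 MBq, 100 µL, saline) was injected via the tail vein. Groups of n = 5 were killed by CO₂ and cervical dislocation. Organs were weighed and γ-counted, and the carcass was counted too.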

Lung [5] = experiment: Biodistribution in lung of B16F0 tumor bearing C57BL/6J mouse at 0.37-0.74 MBq, iv after 1 hr; format: ADME, organism-based; details: in vivo; in short: as §2
[6] = Biodistribution in melanoma of B16F0 tumor bearing C57BL/6J mouse at 0.37-0.74 MBq, iv after 72 hrs; format: ADME, organism-based, B16-F0; details: in vivo
In short: (§3)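 Female C57BL/6J mice (15-18 g) carrying s.c. B16F0 flank tumors (0.1 mL of 3 × 10⁶ viable cells per mL in Ca²⁺/Mg²⁺-free PBS, inoculated at 6-7 weeks, used 10 days later). [¹²³I]tracer 0.37-0.74 MBq in saline, 100 µL, tail-vein i.v. Groups of n = 5 killed at 1-72 h. Organs weighed and γ-counted, carcass activity also counted, values as %ID/g.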

Blood [7] = experiment: Biodistribution in blood of B16F0 tumor bearing C57BL/6J mouse at 0.37-0.74 MBq, iv after 48 hrs; format: ADME, organism-based; details: in vivo; in short: as §2
Brain [8] = experiment: Biodistribution in brain of B16F0 tumor bearing C57BL/6J mouse at 0.37-0.74 MBq, iv after 6 hrs; format: ADME, organism-based; details: in vivo; in short: as §2
Heart [9] = experiment: Biodistribution in heart of B16F0 tumor bearing C57BL/6J mouse at 0.37-0.74 MBq, iv after 1 hr; format: ADME, organism-based; details: in vivo; in short: as §2
Liver [10] = experiment: Biodistribution in liver of B16F0 tumor bearing C57BL/6J mouse at 0.37-0.74 MBq, iv after 72 hrs; format: ADME, organism-based; details: in vivo; in short: as §2
Kidney [11] = experiment: Biodistribution in kidney of B16F0 tumor bearing C57BL/6J mouse at 0.37-0.74 MBq, iv after 72 hrs; format: ADME, organism-based; details: in vivo; in short: as §2
Kidney [12] = experiment: Biodistribution in kidney of B16F0 tumor bearing C57BL/6J mouse at 0.37-0.74 MBq, iv after 48 hrs; format: ADME, organism-based; details: in vivo; in short: as §2
Heart [13] = experiment: Biodistribution in heart of B16F0 tumor bearing C57BL/6J mouse at 0.37-0.74 MBq, iv after 24 hrs; format: ADME, organism-based; details: in vivo; in short: as §2
Blood [14] = experiment: Biodistribution in blood of B16F0 tumor bearing C57BL/6J mouse at 0.37-0.74 MBq, iv after 72 hrs; format: ADME, organism-based; details: in vivo; in short: as §2
Kidney [15] = experiment: Biodistribution in kidney of B16F0 tumor bearing C57BL/6J mouse at 0.37-0.74 MBq, iv after 1 hr; format: ADME, organism-based; details: in vivo; in short: as §2
[16] = Biodistribution in melanoma of B16F0 tumor bearing C57BL/6J mouse at 0.37-0.74 MBq, iv after 48 hrs; format: ADME, organism-based, B16-F0; details: in vivo; in short: as §2
Brain [17] = experiment: Biodistribution in brain of B16F0 tumor bearing C57BL/6J mouse at 0.37-0.74 MBq, iv after 48 hrs; format: ADME, organism-based; details: in vivo; in short: as §2
Blood [18] = experiment: Biodistribution in blood of B16F0 tumor bearing C57BL/6J mouse at 0.37-0.74 MBq, iv after 6 hrs; format: ADME, organism-based; details: in vivo; in short: as §2
Heart [19] = experiment: Biodistribution in heart of B16F0 tumor bearing C57BL/6J mouse at 0.37-0.74 MBq, iv after 6 hrs; format: ADME, organism-based; details: in vivo; in short: as §2
Brain [20] = experiment: Biodistribution in brain of B16F0 tumor bearing C57BL/6J mouse at 0.37-0.74 MBq, iv after 1 hr; format: ADME, organism-based; details: in vivo; in short: as §2
Kidney [21] = experiment: Biodistribution in kidney of B16F0 tumor bearing C57BL/6J mouse at 0.37-0.74 MBq, iv after 24 hrs; format: ADME, organism-based; details: in vivo; in short: as §2
Liver [22] = experiment: Biodistribution in liver of B16F0 tumor bearing C57BL/6J mouse at 0.37-0.74 MBq, iv after 1 hr; format: ADME, organism-based; details: in vivo; in short: as §2
Heart [23] = experiment: Biodistribution in heart of B16F0 tumor bearing C57BL/6J mouse at 0.37-0.74 MBq, iv after 72 hrs; format: ADME, organism-based; details: in vivo; in short: as §2
Lung [24] = experiment: Biodistribution in lung of B16F0 tumor bearing C57BL/6J mouse at 0.37-0.74 MBq, iv after 6 hrs; format: ADME, organism-based; details: in vivo; in short: as §2
Heart [25] = experiment: Biodistribution in heart of B16F0 tumor bearing C57BL/6J mouse at 0.37-0.74 MBq, iv after 48 hrs; format: ADME, organism-based; details: in vivo; in short: as §2
Liver [26] = experiment: Biodistribution in liver of B16F0 tumor bearing C57BL/6J mouse at 0.37-0.74 MBq, iv after 6 hrs; format: ADME, organism-based; details: in vivo; in short: as §2
Blood [27] = experiment: Biodistribution in blood of B16F0 tumor bearing C57BL/6J mouse at 0.37-0.74 MBq, iv after 24 hrs; format: ADME, organism-based; details: in vivo; in short: as §2
Liver [28] = experiment: Biodistribution in liver of B16F0 tumor bearing C57BL/6J mouse at 0.37-0.74 MBq, iv after 48 hrs; format: ADME, organism-based; details: in vivo; in short: as §2
[29] = Biodistribution in melanoma of B16F0 tumor bearing C57BL/6J mouse at 0.37-0.74 MBq, iv after 1 hr; format: ADME, organism-based, B16-F0; details: in vivo; in short: as §2
Lung [30] = experiment: Biodistribution in lung of B16F0 tumor bearing C57BL/6J mouse at 0.37-0.74 MBq, iv after 24 hrs; format: ADME, organism-based; details: in vivo; in short: as §2
Lung [31] = experiment: Biodistribution in lung of B16F0 tumor bearing C57BL/6J mouse at 0.37-0.74 MBq, iv after 48 hrs; format: ADME, organism-based; details: in vivo; in short: as §2
Brain [32] = experiment: Biodistribution in brain of B16F0 tumor bearing C57BL/6J mouse at 0.37-0.74 MBq, iv after 24 hrs; format: ADME, organism-based; details: in vivo; in short: as §2
Kidney [33] = experiment: Biodistribution in kidney of B16F0 tumor bearing C57BL/6J mouse at 0.37-0.74 MBq, iv after 6 hrs; format: ADME, organism-based; details: in vivo; in short: as §2
[34] = Biodistribution in melanoma of B16F0 tumor bearing C57BL/6J mouse at 0.37-0.74 MBq, iv after 6 hrs; format: ADME, organism-based, B16-F0; details: in vivo; in short: as §3
Liver [35] = experiment: Biodistribution in liver of B16F0 tumor bearing C57BL/6J mouse at 0.37-0.74 MBq, iv after 24 hrs; format: ADME, organism-based; details: in vivo; in short: as §2
[36] = Biodistribution in melanoma of B16F0 tumor bearing C57BL/6J mouse at 0.37-0.74 MBq, iv after 24 hrs; format: ADME, organism-based, B16-F0; details: in vivo; in short: as §2

Ki [1]: > 100 µM
Ki [2]: 1.65 µM
logD [3]: 1.54
Compound: CCN(CC)CCNC(=O)c1cc(I)c(NC(C)=O)cc1OC

Drug uptake (Blood [4]): 0.98 % ID/g
Drug uptake (Lung [5]): 1.3 % ID/g
Drug uptake [6]: 2.2 % ID/g
Drug uptake (Blood [7]): 0.03 % ID/g
Drug uptake (Brain [8]): 0.02 % ID/g
Drug uptake (Heart [9]): 0.79 % ID/g
Drug uptake (Liver [10]): 0.28 % ID/g
Drug uptake (Kidney [11]): 0.06 % ID/g
Drug uptake (Kidney [12]): 0.04 % ID/g
Drug uptake (Heart [13]): 0.12 % ID/g
Drug uptake (Blood [14]): 0.06 % ID/g
Drug uptake (Kidney [15]): 2.3 % ID/g
Drug uptake [16]: 3.4 % ID/g
Drug uptake (Brain [17]): 0.01 % ID/g
Drug uptake (Blood [18]): 0.35 % ID/g
Drug uptake (Heart [19]): 0.31 % ID/g
Drug uptake (Brain [20]): 0.13 % ID/g
Drug uptake (Kidney [21]): 0.08 % ID/g
Drug uptake (Liver [22]): 9 % ID/g
Drug uptake (Heart [23]): 0.18 % ID/g
Drug uptake (Lung [24]): 0.4 % ID/g
Drug uptake (Heart [25]): 0.07 % ID/g
Drug uptake (Liver [26]): 2.3 % ID/g
Drug uptake (Blood [27]): 0.08 % ID/g
Drug uptake (Liver [28]): 0.51 % ID/g
Drug uptake [29]: 9.6 % ID/g
Drug uptake (Lung [30]): 0.09 % ID/g
Drug uptake (Lung [31]): 0.07 % ID/g
Drug uptake (Brain [32]): 0.01 % ID/g
Drug uptake (Kidney [33]): 0.44 % ID/g
Drug uptake [34]: 8.5 % ID/g
Drug uptake (Liver [35]): 1.1 % ID/g
Drug uptake [36]: 5.2 % ID/g
Compound: CCN(CC)CCNC(=O)c1cc([123I])c(NC(C)=O)cc1OC
